Measurements from ChEMBL document CHEMBL1126620, “Systematic substitution of an oxytocin antagonist with D-amino acids: unexpected high antagonistic potency of the D-Cys6-substituted analogue” (J Med Chem, 1993).

System: Rattus norvegicus
Assay: In vivo evaluation for the competitive antagonism of Antidiuretic action in the rat determined by the rat antidiuretic assay
Settings: Urine, read-out: pA2 (converted)

SMILES | Kb [µM]
CC[C@H](C)[C@@H]1NC(=O)[C@@H](Cc2c[nH]c3ccccc23)NC(=O)CC2(CCCCC2)SSC[C@@H](C(=O)N2CCC[C@H]2C(=O)N[C@H](CCCN=C(N)N)C(=O)NCC(N)=O)NC(=O)[C@H](CC(N)=O)NC(=O)[C@H](CCC(N)=O)NC1=O | > 2.51
CC[C@H](C)[C@@H]1NC(=O)[C@@H](Cc2c[nH]c3ccccc23)NC(=O)CC2(CCCCC2)SSC[C@@H](C(=O)N2CCC[C@H]2C(=O)N[C@@H](CCCN=C(N)N)C(=O)NCC(N)=O)NC(=O)[C@H](CC(N)=O)NC(=O)[C@H](CCC(N)=O)NC1=O | > 1.26
CC[C@H](C)[C@@H]1NC(=O)[C@@H](Cc2c[nH]c3ccccc23)NC(=O)CC2(CCCCC2)SSC[C@H](C(=O)N2CCC[C@H]2C(=O)N[C@@H](CCCN=C(N)N)C(=O)NCC(N)=O)NC(=O)[C@H](CC(N)=O)NC(=O)[C@H](CCC(N)=O)NC1=O | > 0.501

Species: Rattus norvegicus
Assay: In vitro competitive antagonist effect of OT contractile action in the rat uterus determined by the rat oxytocic assay in presence of Mg2+
Assay type: functional
Settings: read-out: pA2 (converted)
In short: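 Isolated rat uterus, oxytocin-induced contraction, bath containing magnesium salts; pA2 (negative log molar antagonist concentration halving agonist response) obtained by Schild method from at least four separate assays.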

SMILES | Kb [µM]
CC[C@H](C)[C@@H]1NC(=O)[C@@H](Cc2c[nH]c3ccccc23)NC(=O)CC2(CCCCC2)SSC[C@@H](C(=O)N2CCC[C@H]2C(=O)N[C@@H](CCCNC(=N)N)C(=O)NCC(N)=O)NC(=O)[C@H](CC(N)=O)NC(=O)[C@@H]([C@H](C)O)NC1=O | 11.2
CC[C@H](C)[C@@H]1NC(=O)[C@@H](Cc2c[nH]c3ccccc23)NC(=O)CC2(CCCCC2)SSC[C@@H](C(=O)N2CCC[C@H]2C(=O)N[C@H](CCCN=C(N)N)C(=O)NCC(N)=O)NC(=O)[C@H](CC(N)=O)NC(=O)[C@H](CCC(N)=O)NC1=O | 0.0123
CC[C@@H](C)[C@H]1NC(=O)[C@@H](Cc2c[nH]c3ccccc23)NC(=O)CC2(CCCCC2)SSC[C@@H](C(=O)N2CCC[C@H]2C(=O)N[C@@H](CCCN=C(N)N)C(=O)NCC(N)=O)NC(=O)[C@H](CC(N)=O)NC(=O)[C@H](CCC(N)=O)NC1=O | 5.89
CC[C@H](C)[C@@H]1NC(=O)[C@@H](Cc2c[nH]c3ccccc23)NC(=O)CC2(CCCCC2)SSC[C@@H](C(=O)N2CCC[C@@H]2C(=O)N[C@@H](CCCN=C(N)N)C(=O)NCC(N)=O)NC(=O)[C@H](CC(N)=O)NC(=O)[C@H](CCC(N)=O)NC1=O | 0.0141
CC[C@H](C)[C@@H]1NC(=O)[C@@H](Cc2c[nH]c3ccccc23)NC(=O)CC2(CCCCC2)SSC[C@@H](C(=O)N2CCC[C@H]2C(=O)N[C@@H](CCCN=C(N)N)C(=O)NCC(N)=O)NC(=O)[C@H](CC(N)=O)NC(=O)[C@@H](CCCNC(N)=O)NC1=O | 3.09
CC[C@H](C)[C@H]1NC(=O)[C@@H](Cc2c[nH]c3ccccc23)NC(=O)CC2(CCCCC2)SSC[C@@H](C(=O)N2CCC[C@H]2C(=O)N[C@@H](CCCN=C(N)N)C(=O)NCC(N)=O)NC(=O)[C@H](CC(N)=O)NC(=O)[C@H](CCC(N)=O)NC1=O | 7.76
CC[C@H](C)[C@@H]1NC(=O)[C@@H](Cc2c[nH]c3ccccc23)NC(=O)CC2(CCCCC2)SSC(C)(C)[C@H](C(=O)N2CCC[C@H]2C(=O)N[C@@H](CCCNC(=N)N)C(=O)NCC(N)=O)NC(=O)[C@H](CC(N)=O)NC(=O)[C@H](CCC(N)=O)NC1=O | 0.0105
CC[C@H](C)[C@@H]1NC(=O)[C@@H](Cc2c[nH]c3ccccc23)NC(=O)CC2(CCCCC2)SSC[C@@H](C(=O)N2CCC[C@H]2C(=O)N[C@@H](CCCN=C(N)N)C(=O)NCC(N)=O)NC(=O)[C@H](CC(N)=O)NC(=O)[C@@H](CC(N)=O)NC1=O | 3.89
CC[C@H](C)[C@@H]1NC(=O)[C@@H](Cc2c[nH]c3ccccc23)NC(=O)CC2(CCCCC2)SSC[C@H](C(=O)N2CCC[C@H]2C(=O)N[C@@H](CCCN=C(N)N)C(=O)NCC(N)=O)NC(=O)[C@H](CC(N)=O)NC(=O)[C@H](CCC(N)=O)NC1=O | 0.00513
